Measured values: ChEMBL document CHEMBL1140626, “Quantitative structure-activity relationship of peptides binding to the class II major histocompatibility complex molecule Aq associated with autoimmune arthritis” (J Med Chem, 2007)

Assays:
Assay type in all cases: cell-based
[1] = Displacement of biotinylated CLIP peptide from H-2Aq expressed in M12Q 14-7 cells at 250 uM
Method in brief: (§1)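 Competition binding on M12Q 14-7 cells transfected with H-2Aq. Test peptide (seven levels, 750 to 1 µM) co-incubated 2.5 h at 37 °C with biotinylated CLIP at 5 µM. After washing, cells were stained with streptavidin-PE and read by flow cytometry. % inhibition was taken from gated mean fluorescence against the no-inhibitor control, after subtracting the no-CLIP background. Duplicates, repeated once; duplicate averages were used.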

[2] = Displacement of biotinylated CLIP peptide from H-2Aq expressed in M12Q 14-7 cells at 83 uM; method in brief: as §1
[3] = Displacement of biotinylated CLIP peptide from H-2Aq expressed in M12Q 14-7 cells at 28 uM; method in brief: as §1

Ac-IAAFKADSK-NH2
inhibition [1]: 53% | inhibition [2]: 36% | inhibition [3]: 31%

Ac-IAMFKMRSK-NH2
inhibition [1]: 78% | inhibition [2]: 63% | inhibition [3]: 40%

Ac-IAMFKSVNK-NH2
inhibition [1]: 50% | inhibition [2]: 32% | inhibition [3]: 19%

Ac-IATFKTYYK-NH2
inhibition [1]: 70% | inhibition [2]: 58% | inhibition [3]: 38%

Ac-IAVFKMVRK-NH2
inhibition [1]: 70% | inhibition [2]: 59% | inhibition [3]: 42%

Ac-IMMFKMSDK-NH2
inhibition [1]: 30% | inhibition [2]: 17% | inhibition [3]: 4%

Ac-IMMFKTDVK-NH2
inhibition [1]: 16% | inhibition [2]: 24% | inhibition [3]: 10%

Ac-IMMFKVRRK-NH2
inhibition [1]: 74% | inhibition [2]: 52% | inhibition [3]: 36%

Ac-IMSFKTRDK-NH2
inhibition [1]: 54% | inhibition [2]: 27% | inhibition [3]: 15%

Ac-IMTFKAVYK-NH2
inhibition [1]: 72% | inhibition [2]: 59% | inhibition [3]: 47%

Ac-IMTFKMYVK-NH2
inhibition [1]: 48% | inhibition [2]: 40% | inhibition [3]: 13%

Ac-ISAFKTNRK-NH2
inhibition [1]: 84% | inhibition [2]: 61% | inhibition [3]: 42%

Ac-ISTFKARVK-NH2
inhibition [1]: 74% | inhibition [2]: 58% | inhibition [3]: 39%

Ac-ITMFKMDRK-NH2
inhibition [1]: 62% | inhibition [2]: 46% | inhibition [3]: 26%

Ac-ITMFKVVYK-NH2
inhibition [1]: 59% | inhibition [2]: 50% | inhibition [3]: 35%

Ac-ITSFKMRYK-NH2
inhibition [1]: 80% | inhibition [2]: 69% | inhibition [3]: 50%

Ac-ITTFKSSSK-NH2
inhibition [1]: 20% | inhibition [2]: 6% | inhibition [3]: 6%

Ac-IVAFKTVVK-NH2
inhibition [1]: 41% | inhibition [2]: 27% | inhibition [3]: 22%

Ac-IVSFKAYRK-NH2
inhibition [1]: 51% | inhibition [2]: 61% | inhibition [3]: 49%
